For assay [1], the system named is GST-Shh, GST-Ihh, or GST-Dhh. In words: Competition assay for Hh analog selectivity. Format: binding, human. Conditions: 10 μM robotnikinin + 400 nM FLAG-HL2-m5. Put shortly:
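Competition format: PBS containing 10 μM competitor plus 400 nM FLAG-tagged macrocyclic peptide (recombinant, E. coli) added to wells coated with GST-Shh, GST-Ihh or GST-Dhh (E. coli BL21(DE3)-expressed, Ni-NTA purified). Wells then developed by HRP anti-FLAG antibody, o-phenylenediamine/urea peroxide substrate (pH 5.0) and A450. Relative affinity = (1 − % inhibition)GST-Hh/(1 − % inhibition)GST-Shh. Triplicate, mean and SD.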

The subject of assay [2] is Shh / Hedgehog pathway activation. Conditions: read-out: IC50, Shh inhibitory activity in vitro and in cells; similar cell-based assay; cited from earlier work.
A further assay concerns Shh/Patched interaction. Conditions: read-out: IC50 for inhibition of the Shh/Patched interaction in vitro; ref 25a; cited from earlier work.
Assay [3] deals with Shh-mediated Hedgehog signaling (Gli-controlled Firefly luciferase) in NIH3T3 cells. Nature of the assay: Gli-reporter dual luciferase assay in Shh-N-stimulated NIH3T3 cells. It is filed as cell-based, mouse.

The values that follow come from article PMC5753398 (Journal of the American Chemical Society, 2017).

On to `O=C(C[C@@H]1C/C=C/CCC(=O)O[C@H](c2ccccc2)CNC1=O)NCc1ccc(Cl)cc1` [robotnikinin], for which the “Affinity toward Ihh and Dhh relative to Shh” value in assay [1] is given as “significantly lower affinity”. Also, the IC50 in assay [2] was around 15 µM.

“HHIP370–390: linear HHIP L2-derived peptide from the literature (GDGMITLDDMEEMDGLSDFTG; UniProt Q96QV1 370-390, looked up, fragment)”: the IC50 in the assay with Shh/Patched interaction was 150 µM.

Consider `CC1=C2C[C@H]3[C@@H](CC=C4C[C@@H](O)CC[C@@]43C)[C@@H]2CC[C@]12O[C@@H]1C[C@H](C)CN[C@H]1[C@H]2C` [cyclopamine], for which the “Inhibition of Shh-induced luminescence” value in assay [3] (10 μM, assay validation) is on record as “full inhibition”.

With Ac-TLDDMEEMDGLSD-NH2 [L2-pep], the “Inhibitory activity in Gli-reporter assay” value in assay [3] (concentrations up to 30 μM, identical conditions) is reported as “no inhibitory activity”.

Regarding `c1ccc2c(Oc3nc(Nc4ccc(N5CCOCC5)cc4)c4ncn(C5CCCCC5)c4n3)cccc2c1` [purmorphamine], the “Effect on signaling pathway in HL2-m5-treated cells” value in assay [3] (5 μM purmorphamine added to cells treated with 10 μM HL2-m5) is listed as “restored activation”.
